≈ marks a conversion by molar mass, not a printed value.
Key:
[1] = AUC in Wistar rat at 3 mg/kg, iv by liquid chromatography-tandem mass spectrometry; type: ADME, organism-based; settings: in vivo
[2] = AUC in balb/c mouse at 20 mg/kg, po by liquid chromatography-tandem mass spectrometry; type: ADME, organism-based; settings: in vivo
Method in brief: (§1)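 Rodent PK in male balb/c mice and male Wistar rats; plasma drug levels by LC-MS/MS. Mouse oral dosing at 20 mg/kg, with compounds given as a 0.5% methylcellulose/0.5% Tween 80 suspension or as solutions (PEG300/D5W, or ethanol/PEG300 with Solutol or D5W), depending on compound.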

[3] = AUC in Wistar rat at 10 mg/kg, po by liquid chromatography-tandem mass spectrometry; type: ADME, organism-based; settings: in vivo; method in brief: as §1
[4] = Mean residence time in Wistar rat at 3 mg/kg, iv by liquid chromatography-tandem mass spectrometry; type: ADME, organism-based; settings: in vivo
[5] = Clearance in balb/c mouse at 5 mg/kg, iv by liquid chromatography-tandem mass spectrometry relative to liver blood flow; type: ADME, organism-based; settings: in vivo
[6] = Tmax in balb/c mouse at 20 mg/kg, po by liquid chromatography-tandem mass spectrometry; type: ADME, organism-based; settings: in vivo; method in brief: as §1
[7] = Volume of distribution at steady state in Wistar rat at 3 mg/kg, iv by liquid chromatography-tandem mass spectrometry; type: ADME, organism-based; settings: in vivo, read-out: Vdss
Method in brief: (§2)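 Male animals (balb/c mice or Wistar rats) were used. Compound levels in plasma were measured by LC-MS/MS.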

[8] = Antitumor activity against human NCI-H1975 cells xenografted in Foxn1 nude mouse assessed as reduction in tumor volume at 50 mg/kg, po qd for 5 days relative to untreated control; type: functional
Method in brief: (§3)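 Female Foxn1 nude mice, H1975 cells inoculated subcutaneously. Randomized into groups once tumors reached 150−200 mm³, then dosed by oral gavage once daily for 5 days in 0.5% MC/0.5% Tween80 suspension (10 μL/g). Tumor volumes by caliper, (length × width × width)/2. %T/C = 100 × ΔT/ΔC, or % regression = 100 × ΔT/T_initial when ΔT < 0. Body weight recorded daily.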

[9] = Clearance in Wistar rat at 3 mg/kg, iv by liquid chromatography-tandem mass spectrometry relative to liver blood flow; type: ADME, organism-based; settings: in vivo
[10] = system: Mus musculus; assay: Toxicity in human NCI-H1975 cells xenografted Foxn1 nude mouse assessed as change in body weight at 50 mg/kg, po qd for 5 days (reference value: […]); type: organism-based; settings: in vivo, 120 h
[11] = Oral bioavailability in Wistar rat at 10 mg/kg by liquid chromatography-tandem mass spectrometry; type: ADME, organism-based; settings: in vivo; method in brief: as §1
[12] = Tmax in Wistar rat at 10 mg/kg, po by liquid chromatography-tandem mass spectrometry; type: ADME, organism-based; settings: in vivo; method in brief: as §1
[13] = Cmax in balb/c mouse at 20 mg/kg, po by liquid chromatography-tandem mass spectrometry; type: ADME, organism-based; set-up: dose 20 mg/kg, route oral; settings: in vivo; method in brief: as §1
[14] = species on record: Homo sapiens; assay: Antitumor activity in NSCLC patient assessed as response rate; type: functional
[15] = Oral bioavailability in balb/c mouse at 20 mg/kg by liquid chromatography-tandem mass spectrometry; type: ADME, organism-based; settings: in vivo; method in brief: as §1
[16] = molecular target: Cytochrome P450 2D6 (Homo sapiens, UniProt P10635); assay: Inhibition of CYP2D6 (unknown origin); type: ADME
Cytochrome P450 2D6, sequence (P10635 whole entry): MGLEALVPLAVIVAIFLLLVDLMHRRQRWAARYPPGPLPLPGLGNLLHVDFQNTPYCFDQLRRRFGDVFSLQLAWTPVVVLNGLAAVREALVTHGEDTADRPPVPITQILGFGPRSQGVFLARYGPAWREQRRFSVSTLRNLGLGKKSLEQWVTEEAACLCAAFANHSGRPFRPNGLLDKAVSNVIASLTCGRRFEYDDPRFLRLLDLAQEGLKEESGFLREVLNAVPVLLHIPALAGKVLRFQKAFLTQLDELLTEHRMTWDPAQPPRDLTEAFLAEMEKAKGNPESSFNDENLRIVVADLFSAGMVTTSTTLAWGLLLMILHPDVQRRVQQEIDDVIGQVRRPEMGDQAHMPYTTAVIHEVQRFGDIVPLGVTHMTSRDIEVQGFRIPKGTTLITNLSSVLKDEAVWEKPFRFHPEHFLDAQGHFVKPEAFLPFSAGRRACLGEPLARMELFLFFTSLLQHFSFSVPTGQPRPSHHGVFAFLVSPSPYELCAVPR

[17] = Cmax in Wistar rat at 10 mg/kg, po by liquid chromatography-tandem mass spectrometry; type: ADME, organism-based; set-up: dose 10 mg/kg, route oral; settings: in vivo; method in brief: as §1
[18] = Volume of distribution at steady state in balb/c mouse at 5 mg/kg, iv by liquid chromatography-tandem mass spectrometry; type: ADME, organism-based; settings: in vivo, read-out: Vdss; method in brief: as §2
[19] = species on record: Homo sapiens; assay: Antitumor activity in NSCLC patient assessed as disease control rate; type: functional
[20] = Intrinsic clearance in mouse liver microsomes; type: ADME; settings: read-out: CLH
[21] = Inhibition of EGFR E746 to A750 deletion mutant phosphorylation in human patient derived HCC827 cells incubated for 3 hrs by ELISA method; type: cell-based; settings: HCC827, 3 h
Method in brief: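 HCC827 cells plated at 7500/well in 5% FBS/RPMI and left overnight at 37 °C. Then 3 h with a 12-point compound dilution series, no EGF stimulation. Lysed in Triton/protease/phosphatase-inhibitor buffer. Phospho-EGFR (Y1173) read by sandwich ELISA: anti-EGFR capture, anti-phospho-EGFR, anti-rabbit-HRP, chemiluminescence. IC50 from at least duplicates.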

[22] = Aqueous solubility of the compound at pH 6.8; type: physicochemical
[23] = AUC in balb/c mouse at 5 mg/kg, iv by liquid chromatography-tandem mass spectrometry; type: ADME, organism-based; settings: in vivo
[24] = Time duration during which free plasma concentration stays above in-vitro IC50 level in human NCI-H1975 cells xenografted Foxn1 nude mouse at 50 mg/kg, po qd for 5 days; type: ADME, organism-based; settings: in vivo, 120 h
Method in brief: (§4)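 H1975 xenografts in Foxn1 nude mice, oral dosing once daily for 5 days. Plasma sampled after the last dose on day 5, at 30 min, 3 h, 7 h and 24 h. Free drug exposure was compared with in vitro cellular IC50 across the dosing interval.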

[25] = Clearance in Wistar rat at 3 mg/kg, iv by liquid chromatography-tandem mass spectrometry; type: ADME, organism-based; settings: in vivo; method in brief: as §1
[26] = molecular target: Cytochrome P450 2C9 (Homo sapiens, UniProt P11712); assay: Inhibition of CYP2C9 (unknown origin); type: ADME
Cytochrome P450 2C9, sequence (P11712 whole entry): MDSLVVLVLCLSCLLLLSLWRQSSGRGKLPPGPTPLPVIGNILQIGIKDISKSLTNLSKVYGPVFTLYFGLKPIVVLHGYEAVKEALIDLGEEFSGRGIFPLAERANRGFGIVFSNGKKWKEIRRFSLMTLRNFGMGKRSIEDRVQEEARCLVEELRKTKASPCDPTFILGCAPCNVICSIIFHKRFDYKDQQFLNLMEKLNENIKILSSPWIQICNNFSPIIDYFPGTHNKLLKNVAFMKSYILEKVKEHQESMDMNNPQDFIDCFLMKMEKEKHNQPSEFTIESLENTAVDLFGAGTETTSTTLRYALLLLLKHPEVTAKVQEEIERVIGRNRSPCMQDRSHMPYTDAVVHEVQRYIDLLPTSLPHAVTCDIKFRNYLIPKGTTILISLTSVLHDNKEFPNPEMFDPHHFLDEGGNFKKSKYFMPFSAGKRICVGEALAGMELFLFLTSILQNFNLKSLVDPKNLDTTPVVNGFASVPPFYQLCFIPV

[27] = Mean residence time in balb/c mouse at 5 mg/kg, iv by liquid chromatography-tandem mass spectrometry; type: ADME, organism-based; settings: in vivo
[28] = Intrinsic clearance in human liver microsomes; type: ADME; settings: read-out: CLH
[29] = Time duration during which free plasma concentration stays above in-vitro IC50 level in human NCI-H1975 cells xenografted Foxn1 nude mouse at 25 mg/kg, po qd for 5 days; type: ADME, organism-based; settings: in vivo, 120 h; method in brief: as §4
[30] = Antitumor activity against human NCI-H1975 cells xenografted in Foxn1 nude mouse assessed as reduction in tumor volume at 25 mg/kg, po qd for 5 days relative to untreated control; type: functional; method in brief: as §3
[31] = molecular target: Cytochrome P450 3A4 (Homo sapiens, UniProt P08684); assay: Inhibition of CYP3A4 (unknown origin); type: ADME
Cytochrome P450 3A4, sequence (P08684 whole entry): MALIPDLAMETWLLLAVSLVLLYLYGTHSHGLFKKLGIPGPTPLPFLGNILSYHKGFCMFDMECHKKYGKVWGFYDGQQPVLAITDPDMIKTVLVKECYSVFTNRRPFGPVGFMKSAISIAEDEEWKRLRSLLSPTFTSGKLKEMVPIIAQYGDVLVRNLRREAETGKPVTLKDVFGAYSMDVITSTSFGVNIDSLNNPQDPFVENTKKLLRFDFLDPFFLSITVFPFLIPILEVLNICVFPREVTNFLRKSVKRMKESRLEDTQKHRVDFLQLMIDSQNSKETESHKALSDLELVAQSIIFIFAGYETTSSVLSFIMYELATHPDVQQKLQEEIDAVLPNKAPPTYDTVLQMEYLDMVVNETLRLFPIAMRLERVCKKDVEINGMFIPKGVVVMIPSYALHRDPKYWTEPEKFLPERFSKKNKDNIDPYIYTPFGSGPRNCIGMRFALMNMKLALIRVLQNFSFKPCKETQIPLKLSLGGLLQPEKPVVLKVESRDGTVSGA

[32] = Clearance in balb/c mouse at 5 mg/kg, iv by liquid chromatography-tandem mass spectrometry; type: ADME, organism-based; settings: in vivo; method in brief: as §1
[33] = system: Mus musculus; assay: Toxicity in human NCI-H1975 cells xenografted Foxn1 nude mouse assessed as change in body weight at 25 mg/kg, po qd for 5 days (reference value: […]); type: organism-based; settings: in vivo, 120 h
[34] = Time duration during which free plasma concentration stays above in-vitro IC50 level in human NCI-H1975 cells xenografted Foxn1 nude mouse at 20 mg/kg, po qd for 5 days; type: ADME, organism-based; settings: in vivo, 120 h; method in brief: as §4
[35] = molecular target: Epidermal growth factor receptor (Homo sapiens, UniProt P00533); assay: Inhibition of wild type EGFR phosphorylation in human HaCaT cells incubated for 3 hrs by ELISA method; type: cell-based
Epidermal growth factor receptor (Homo sapiens, UniProt P00533), sequence (P00533 whole entry): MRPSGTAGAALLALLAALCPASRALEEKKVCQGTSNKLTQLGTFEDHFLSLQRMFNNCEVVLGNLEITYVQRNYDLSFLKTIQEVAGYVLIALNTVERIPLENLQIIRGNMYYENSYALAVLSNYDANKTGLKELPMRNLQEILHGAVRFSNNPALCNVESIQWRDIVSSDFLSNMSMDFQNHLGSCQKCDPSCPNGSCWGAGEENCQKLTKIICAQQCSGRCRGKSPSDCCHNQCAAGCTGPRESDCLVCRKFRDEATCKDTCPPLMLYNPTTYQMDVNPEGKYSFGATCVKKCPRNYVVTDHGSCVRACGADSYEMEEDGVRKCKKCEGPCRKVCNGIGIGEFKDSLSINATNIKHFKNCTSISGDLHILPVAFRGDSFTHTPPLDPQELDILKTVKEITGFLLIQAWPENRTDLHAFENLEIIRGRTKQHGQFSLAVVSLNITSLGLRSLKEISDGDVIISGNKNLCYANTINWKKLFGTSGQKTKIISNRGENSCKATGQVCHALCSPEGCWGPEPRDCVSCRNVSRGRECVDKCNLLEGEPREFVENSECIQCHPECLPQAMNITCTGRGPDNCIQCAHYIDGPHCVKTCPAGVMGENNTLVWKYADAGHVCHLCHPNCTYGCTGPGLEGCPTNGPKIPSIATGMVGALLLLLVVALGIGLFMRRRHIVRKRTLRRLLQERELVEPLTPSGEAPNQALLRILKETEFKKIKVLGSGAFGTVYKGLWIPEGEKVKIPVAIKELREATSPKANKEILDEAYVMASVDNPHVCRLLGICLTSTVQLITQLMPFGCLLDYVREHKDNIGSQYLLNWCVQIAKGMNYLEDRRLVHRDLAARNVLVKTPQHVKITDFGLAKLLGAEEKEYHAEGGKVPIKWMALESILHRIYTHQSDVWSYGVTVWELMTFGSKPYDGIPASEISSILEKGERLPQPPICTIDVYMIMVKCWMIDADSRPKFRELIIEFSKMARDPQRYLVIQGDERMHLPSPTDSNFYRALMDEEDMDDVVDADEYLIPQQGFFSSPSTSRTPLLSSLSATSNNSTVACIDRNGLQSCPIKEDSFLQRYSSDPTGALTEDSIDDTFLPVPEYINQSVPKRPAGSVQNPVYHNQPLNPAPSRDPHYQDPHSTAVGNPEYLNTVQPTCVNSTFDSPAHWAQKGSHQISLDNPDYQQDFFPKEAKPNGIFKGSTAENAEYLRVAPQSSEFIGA

[36] = molecular target: Epidermal growth factor receptor (Homo sapiens, UniProt P00533, L858R); assay: Inhibition of EGFR L858R mutant phosphorylation in human patient derived H3255 cells incubated for 3 hrs by ELISA method; type: cell-based
Epidermal growth factor receptor (Homo sapiens, UniProt P00533, L858R), sequence (P00533 25-1210 L858R limits assumed): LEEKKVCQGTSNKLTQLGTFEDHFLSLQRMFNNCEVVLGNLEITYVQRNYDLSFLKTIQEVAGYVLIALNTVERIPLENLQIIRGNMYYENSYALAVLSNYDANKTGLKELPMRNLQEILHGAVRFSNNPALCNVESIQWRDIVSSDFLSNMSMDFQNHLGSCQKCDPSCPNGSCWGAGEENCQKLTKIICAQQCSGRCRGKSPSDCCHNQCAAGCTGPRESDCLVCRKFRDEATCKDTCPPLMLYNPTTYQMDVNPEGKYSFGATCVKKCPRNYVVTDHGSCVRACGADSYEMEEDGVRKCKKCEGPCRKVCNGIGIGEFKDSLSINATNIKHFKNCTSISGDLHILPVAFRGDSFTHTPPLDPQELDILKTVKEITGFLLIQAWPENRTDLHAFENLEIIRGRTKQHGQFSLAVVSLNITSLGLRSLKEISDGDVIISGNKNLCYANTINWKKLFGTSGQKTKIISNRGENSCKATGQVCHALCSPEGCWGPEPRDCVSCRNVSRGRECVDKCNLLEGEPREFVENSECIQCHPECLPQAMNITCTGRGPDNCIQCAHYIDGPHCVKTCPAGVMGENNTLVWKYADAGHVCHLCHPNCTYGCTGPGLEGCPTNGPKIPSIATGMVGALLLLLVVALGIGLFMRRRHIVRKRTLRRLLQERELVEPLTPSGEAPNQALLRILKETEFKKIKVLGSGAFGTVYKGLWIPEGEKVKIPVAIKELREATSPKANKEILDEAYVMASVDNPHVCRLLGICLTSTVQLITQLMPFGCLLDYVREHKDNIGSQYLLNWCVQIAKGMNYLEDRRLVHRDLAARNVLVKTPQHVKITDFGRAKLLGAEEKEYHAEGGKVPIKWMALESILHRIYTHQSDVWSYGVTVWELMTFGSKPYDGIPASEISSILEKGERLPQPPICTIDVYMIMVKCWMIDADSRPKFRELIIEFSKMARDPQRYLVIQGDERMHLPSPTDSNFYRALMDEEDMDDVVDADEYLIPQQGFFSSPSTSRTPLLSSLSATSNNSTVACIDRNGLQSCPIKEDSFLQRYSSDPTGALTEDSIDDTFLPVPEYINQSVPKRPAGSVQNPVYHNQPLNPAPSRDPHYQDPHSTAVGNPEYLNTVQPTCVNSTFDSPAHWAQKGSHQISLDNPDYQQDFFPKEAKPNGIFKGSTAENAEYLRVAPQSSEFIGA

[37] = molecular target: Epidermal growth factor receptor (Homo sapiens, UniProt P00533, L858R/T790M); assay: Inhibition of EGFR L858R/T790M mutant phosphorylation in human patient derived H1975 cells incubated for 3 hrs by ELISA method; type: cell-based
Epidermal growth factor receptor (Homo sapiens, UniProt P00533, L858R/T790M), sequence (P00533 25-1210 T790M/L858R limits assumed): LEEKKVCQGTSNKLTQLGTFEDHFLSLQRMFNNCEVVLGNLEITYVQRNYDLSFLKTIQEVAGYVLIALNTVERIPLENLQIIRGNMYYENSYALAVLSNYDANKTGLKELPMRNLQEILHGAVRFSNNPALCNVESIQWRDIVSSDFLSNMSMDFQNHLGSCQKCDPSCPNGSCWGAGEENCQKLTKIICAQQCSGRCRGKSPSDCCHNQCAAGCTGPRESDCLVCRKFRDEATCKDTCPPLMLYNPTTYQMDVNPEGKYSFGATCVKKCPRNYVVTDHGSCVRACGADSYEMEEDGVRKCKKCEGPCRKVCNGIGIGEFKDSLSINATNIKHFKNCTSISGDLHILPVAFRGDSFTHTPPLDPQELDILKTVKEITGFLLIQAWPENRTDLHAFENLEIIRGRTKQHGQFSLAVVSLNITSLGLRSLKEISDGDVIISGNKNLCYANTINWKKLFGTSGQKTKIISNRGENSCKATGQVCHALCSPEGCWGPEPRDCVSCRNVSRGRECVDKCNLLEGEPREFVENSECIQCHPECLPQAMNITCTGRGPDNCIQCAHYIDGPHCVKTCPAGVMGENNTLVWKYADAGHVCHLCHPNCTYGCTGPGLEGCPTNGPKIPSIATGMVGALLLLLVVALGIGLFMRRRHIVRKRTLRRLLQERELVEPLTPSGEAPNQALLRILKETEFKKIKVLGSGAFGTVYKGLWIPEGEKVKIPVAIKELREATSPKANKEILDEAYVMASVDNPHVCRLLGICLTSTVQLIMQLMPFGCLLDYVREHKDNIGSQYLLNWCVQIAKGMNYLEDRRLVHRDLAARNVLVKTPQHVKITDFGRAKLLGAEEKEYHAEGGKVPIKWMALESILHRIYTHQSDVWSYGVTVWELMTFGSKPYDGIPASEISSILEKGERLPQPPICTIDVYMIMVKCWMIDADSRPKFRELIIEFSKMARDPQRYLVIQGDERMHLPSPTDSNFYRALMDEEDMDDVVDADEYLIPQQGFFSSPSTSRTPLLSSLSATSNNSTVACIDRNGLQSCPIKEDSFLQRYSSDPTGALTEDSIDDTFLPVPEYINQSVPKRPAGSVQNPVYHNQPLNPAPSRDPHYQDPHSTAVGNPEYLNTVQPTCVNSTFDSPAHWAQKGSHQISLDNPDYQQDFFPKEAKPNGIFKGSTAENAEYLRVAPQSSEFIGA

[38] = system: NCI-H1975; assay: Antitumor activity against human NCI-H1975 cells xenografted in Foxn1 nude mouse assessed as reduction in tumor volume dosed orally once daily for 5 days relative to untreated control; type: functional, organism-based; method in brief: as §3
[39] = system: Mus musculus; assay: Toxicity in human NCI-H1975 cells xenografted Foxn1 nude mouse assessed as change in body weight at 20 mg/kg, po qd for 5 days (reference value: […]); type: organism-based; settings: in vivo, 120 h
[40] = Glutathione reactivity assessed as GSH adduct formation incubated for 1 hr using 10 mM glutathione
Method in brief: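 Compound incubated 1 h with 10 mM glutathione; GSH adduct formation measured.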

[41] = Antitumor activity against human NCI-H1975 cells xenografted in Foxn1 nude mouse assessed as reduction in tumor volume at 20 mg/kg, po qd for 5 days relative to untreated control; type: functional; method in brief: as §3

## Cc1cc(C(=O)Nc2nc3cccc(Cl)c3n2[C@@H]2CCCCN(C(=O)/C=C/CN(C)C)C2)ccn1 [NAZARTINIB]
[1]
  AUC: 6.53 µM·h
[2]
  AUC: 12.8 µM·h
[3]
  AUC: 12 µM·h
[4]
  MRT: 2.6 h
[5]
  CL: 35%
[6]
  Tmax: 0.83 h
[7]
  Vd: 2.4 L/kg
[8]
  T/C: -72%
[9]
  CL: 30%
[10]
  Activity: 3.8%
[11]
  bioavailability: 55%
[12]
  Tmax: 3 h
[13]
  Cmax: 2940 nM
[14]
  Activity: 60%
[15]
  bioavailability: 60%
[16]
  IC50: 7000 nM
[17]
  Cmax: 987 nM
[18]
  Vd: 2.8 L/kg
[19]
  Activity: 93%
[20]
  microsomal CLint: 66 µL/min/mg
[21]
  IC50: 1.52 nM
[22]
  solubility: > 175 µM
[23]
  AUC: 5.34 µM·h
[24]
  Time: <= 14 hr
[25]
  clearance: 15.7 mL/min/kg
[26]
  IC50: > 25000 nM
[27]
  MRT: 1.5 h
[28]
  microsomal CLint: 34 µL/min/mg
[29]
  Time: <= 14 hr
[30]
  T/C: -32%
[31]
  IC50: > 25000 nM
[32]
  clearance: 31.6 mL/min/kg
[33]
  Activity: 5.3%

## Cc1cccc2nc(NC(=O)c3ccnc(C(F)(F)F)c3)n([C@@H]3CCCCN(C(=O)/C=C/CN(C)C)C3)c12
[34]
  Time: <= 14 hr
[35]
  IC50: 72 nM
[2]
  AUC: 2.84 µM·h
[36]
  IC50: 2.65 nM
[37]
  IC50: 1.51 nM
[8]
  T/C: -64%
[10]
  Activity: -3.5%
[38]
  Activity: Dose-dependent effect
[15]
  bioavailability: 27%
[16]
  IC50: 6100 nM
[20]
  microsomal CLint: 96 µL/min/mg
[21]
  IC50: 1.48 nM
[22]
  solubility: 12.7 µM (≈ 6.71 µg/mL)
[39]
  Activity: -0.3%
[24]
  Time: <= 14 hr
[26]
  IC50: > 25000 nM
[28]
  microsomal CLint: 71 µL/min/mg
[31]
  IC50: > 25000 nM
[32]
  clearance: 62.5 mL/min/kg
[40]
  Drug metabolism: < 5%
[41]
  T/C: -31%
